Data on nine molecules can be found in ChEMBL document CHEMBL3745659, “Synthesis and Characterization of 4,11-Diaminoanthra[2,3-b]furan-5,10-diones: Tumor Cell Apoptosis through tNOX-Modulated NAD(+)/NADH Ratio and SIRT1” (J Med Chem, 2015).

Data set [1] relates to AGS. Description: Induction of apoptosis in human AGS cells after 24 hrs by annexin V-FITC staining-based flow cytometric analysis. The format is functional, cell-based. Put shortly: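 AGS cells exposed to compound for 24 h; Annexin V-FITC staining and flow cytometry used to give percentage of apoptotic cells; mean ± S.E. from at least three independent experiments.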
In general terms: Flow cytometry measures light scatter and fluorescence of single cells or particles in a stream.

Data set [2] can be described thus: Antiproliferative activity against human HCT116 cells after 72 hrs by MTT assay. The format is functional, cell-based. To be noted: HCT-116, 72 h. Background: Tetrazolium assays rely on reduction of a dye to a coloured formazan, in cell work by metabolically active cells.
Data set [3] in a line: Drug uptake in human K562/4 cells at 3 uM incubated for 2 hrs in presence of verapamil by flow cytometric analysis. The class given is ADME, cell-based. The following applies: k562/4, 2 h. Summed up:
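K562 and K562/4 cells incubated 2 h with 3 µM compound; uptake measured by flow cytometry as ratios (arbitrary units) of mean fluorescence channels of the histograms; verapamil (10 µM), a Pgp transport blocker, added 30 min before compound where used.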

In data set [4] the test system is K562. The data set is described as follows: Resistance index, ratio of IC50 for human K562/4 cells to IC50 for human K562 cells. The format is functional.
Data set [5] relates to L1210. The data set is described as follows: Antiproliferative activity against mouse L1210 cells after 72 hrs by MTT assay. The following applies: L1210, 72 h.
The subject of data set [6] is AGS. Description: Downregulation of tNOX protein level in human AGS cells at 0.1 to 0.5 uM after 24 hrs by Western blot analysis. The class given is functional, cell-based.
Data set [7] relates to K562. Description: Antiproliferative activity against human K562 cells after 72 hrs by MTT assay. The format is functional, cell-based. The following applies: K562, 72 h.
Data set [8] has as its system AGS. The data set is described as follows: Upregulation of caspase3-directed PARP cleavage in human AGS cells at 5 uM after 24 hrs by Western blot analysis. The format is functional, cell-based.
Data set [9] relates to AGS. The data set is described as follows: Downregulation of SIRT1 protein level in human AGS cells at 1 and 5 uM after 24 after 24 hrs by Western blot analysis. The class given is functional, cell-based. In general terms: A western blot detects proteins with antibodies after separation by electrophoresis.
Data set [10] deals with HeLa. Description: Antiproliferative activity against human HeLa cells after 72 hrs by MTT assay. The class given is functional, cell-based.
Data set [11] deals with CCRF-CEM. The data set is described as follows: Antiproliferative activity against human CEM cells after 72 hrs by MTT assay. The class given is functional, cell-based.
The subject of data set [12] is AGS. Description: Induction of apoptosis in human AGS cells assessed as change in mitochondrial transmembrane potential incubated for 1.5 hrs by DiOC6(3) dye-based flow cytometric analysis. The format is functional, cell-based.
Data set [13] has as its system AGS. The data set is described as follows: Upregulation of acetylated p53 level in human AGS cells at 1 and 5 uM after 24 hrs by Western blot analysis. The class given is functional, cell-based.
Data set [14] relates to AGS. Description: Downregulation of Bid protein level in human AGS cells after 24 hrs by Western blot analysis. The class given is functional, cell-based.
Data set [15] can be described thus: Antiproliferative activity against human K562/4 cells after 72 hrs by MTT assay. The format is functional, cell-based. The following applies: K562/4, 72 h.
The subject of data set [16] is AGS. Description: Upregulation of phosphorylated p53 level in human AGS cells at 1 and 5 uM after 24 hrs by Western blot analysis. The format is functional, cell-based.
Data set [17] has as its target T1, NAD-dependent protein deacetylase sirtuin-1 (Homo sapiens) (UniProt Q96EB6).
T1 sequence (whole entry): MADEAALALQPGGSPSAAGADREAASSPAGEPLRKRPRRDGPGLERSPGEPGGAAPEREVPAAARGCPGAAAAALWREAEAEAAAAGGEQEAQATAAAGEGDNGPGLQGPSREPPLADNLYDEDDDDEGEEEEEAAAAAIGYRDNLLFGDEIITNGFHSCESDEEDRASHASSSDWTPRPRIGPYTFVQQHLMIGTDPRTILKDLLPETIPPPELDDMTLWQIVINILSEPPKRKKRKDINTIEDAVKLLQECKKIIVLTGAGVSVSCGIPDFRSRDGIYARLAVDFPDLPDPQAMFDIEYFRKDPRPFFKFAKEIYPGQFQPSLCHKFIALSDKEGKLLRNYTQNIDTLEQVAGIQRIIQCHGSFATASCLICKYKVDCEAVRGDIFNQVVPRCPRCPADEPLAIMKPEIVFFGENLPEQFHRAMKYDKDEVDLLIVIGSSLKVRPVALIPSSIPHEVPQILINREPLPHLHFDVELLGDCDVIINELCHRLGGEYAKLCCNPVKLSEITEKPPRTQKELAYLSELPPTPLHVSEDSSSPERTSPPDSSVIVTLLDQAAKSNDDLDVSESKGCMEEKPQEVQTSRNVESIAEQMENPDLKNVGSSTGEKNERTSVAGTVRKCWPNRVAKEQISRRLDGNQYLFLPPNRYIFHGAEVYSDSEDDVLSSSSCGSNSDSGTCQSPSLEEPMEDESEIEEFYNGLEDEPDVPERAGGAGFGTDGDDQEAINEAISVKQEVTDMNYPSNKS
Description: Inhibition of human recombinant SIRT1 deacetylase activity using Arg-His-Lys-Lys(epsilon-acetyl)-AMC as substrate at 5 uM incubated for 45 mins by fluorescence analysis.

For data set [18], the target named is T2, DNA topoisomerase 1 (Homo sapiens) (UniProt P11387).
T2 sequence (whole entry): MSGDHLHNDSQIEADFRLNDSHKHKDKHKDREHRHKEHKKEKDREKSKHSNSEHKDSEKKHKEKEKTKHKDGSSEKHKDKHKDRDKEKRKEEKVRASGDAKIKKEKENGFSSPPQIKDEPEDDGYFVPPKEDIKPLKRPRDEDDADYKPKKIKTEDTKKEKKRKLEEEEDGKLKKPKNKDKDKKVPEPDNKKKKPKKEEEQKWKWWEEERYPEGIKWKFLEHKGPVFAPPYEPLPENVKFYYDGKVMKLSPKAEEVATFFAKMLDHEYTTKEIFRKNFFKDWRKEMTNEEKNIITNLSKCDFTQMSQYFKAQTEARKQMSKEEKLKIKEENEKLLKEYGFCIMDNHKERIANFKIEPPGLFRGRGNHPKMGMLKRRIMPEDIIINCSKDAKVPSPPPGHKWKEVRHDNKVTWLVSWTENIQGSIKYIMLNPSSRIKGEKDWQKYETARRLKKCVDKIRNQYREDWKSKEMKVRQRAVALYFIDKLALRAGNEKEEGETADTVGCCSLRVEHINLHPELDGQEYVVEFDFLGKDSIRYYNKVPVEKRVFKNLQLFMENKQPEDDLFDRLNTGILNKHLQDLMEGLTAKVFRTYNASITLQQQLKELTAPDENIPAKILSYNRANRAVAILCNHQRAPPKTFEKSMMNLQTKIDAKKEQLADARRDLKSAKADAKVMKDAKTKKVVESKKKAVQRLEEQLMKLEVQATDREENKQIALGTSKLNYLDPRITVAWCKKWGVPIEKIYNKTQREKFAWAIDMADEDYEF
The data set is described as follows: Inhibition of Top1 (unknown origin)-mediated relaxation of pBR322 DNA at 2.5 uM incubated for 30 mins by ethidium bromide staining-based gel electrophoresis assay. Summed up:
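Supercoiled pBR322 plasmid treated with Top1 without drug or with compound at 0.5, 2.5 or 10 µM; camptothecin as reference; relaxation assessed by gel electrophoresis.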

For data set [19], the system named is Calf thymus DNA. The data set is described as follows: Binding affinity to calf thymus double stranded DNA by spectrophotometric titration method. The following applies: Bos taurus. The format is nucleic-acid assay. Put shortly:
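Absorption spectra of compound recorded while double-stranded DNA concentration was increased (spectrophotometric titration); extinction at absorption maxima 540 and 585 nm and band shift followed.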

The source made the active and inactive calls. The calls are words filed in the database; no cut-off is given here.

Usually IC50 stands for the point on the concentration scale where inhibition reaches its midpoint. Low readings indicate higher potency, high ones lower potency.

Regarding `O=C1c2ccccc2C(=O)c2c1c(NCCNCCO)c1ccoc1c2NCCNCCO`, in data set [1], the Activity entry is “Dose-dependent effect”. Also, the half-inhibitory concentration (IC50) in data set [2] was 220 nM; in [5], 140 nM; in data set [7] it was 110 nM; in [10], 460 nM; in data set [11] it was 430 nM; in data set [15] it was 9800 nM. The Drug uptake result in data set [3] is given as “Active”. Besides, in [4], the “Ratio IC50” value was 89.09. Moreover, the outcome in [6], in data set [8], in [9], in [12], in data set [13] and in data set [14] was Active. Further, the outcome in data set [16] was Active.
On to `CN(C)CCNc1c2c(c(NCCN(C)C)c3occc13)C(=O)c1ccccc1C2=O`, for which, in data set [1], the Activity result was “Dose-dependent effect”. Further, the IC50 is 150 nM in data set [2]; 230 nM in data set [5]; 120 nM in [7]; 390 nM in data set [10]; 340 nM in data set [11]; 210 nM in data set [15]. In [4], the “Ratio IC50” value is on record as 1.75. The outcome in data set [6], in data set [8], in [9], in data set [12], in data set [13] and in data set [14] was Active. For the same molecule, the result in data set [16] was Active.
In the case of `NCCNc1c2c(c(NCCN)c3occc13)C(=O)c1ccccc1C2=O`, the Activity result in data set [1] is “Dose-dependent effect”. For the same molecule, the IC50 amounted to 110 nM in [2]; 300 nM in [5]; 110 nM in [7]; 550 nM in data set [10]; 750 nM in data set [11]; 150 nM in data set [15]. For the same molecule, the “Ratio IC50” value in data set [4] is 1.36. Besides, the result in data set [6], in data set [8], in data set [9], in [12], in data set [13] and in data set [14] was Active. In [16], the result was Active. Further, the inhibition result in data set [17] is “Active”.
Consider `CNCCNc1c2c(c(NCCNC)c3oc(C)cc13)C(=O)c1ccccc1C2=O`, for which the IC50 was found to be 1600 nM in [2], 190 nM in [10] and 4260 nM in [15]. Further, the “Ratio IC50” value in [4] is 35.5.
For the molecule `NCCCNc1c2c(c(NCCCN)c3occc13)C(=O)c1ccccc1C2=O`, the IC50 in [2] amounted to 410 nM; in [5], 730 nM; in data set [10], 870 nM; in [11], 890 nM.
In the case of `N=C(N)NCCNc1c2c(c(NCCNC(=N)N)c3sccc13)C(=O)c1ccccc1C2=O`, the inhibition result in data set [18] is “Active”.
On to `NCCNC(=O)c1cc2c(NCCN)c3c(c(NCCN)c2o1)C(=O)c1ccccc1C3=O`, for which the IC50 stood at 6520 nM in data set [2], 26400 nM in data set [5], 83800 nM in data set [10] and 105000 nM in [11].
For the molecule `O=C1c2c(O)ccc(O)c2C(=O)c2c(NCCNCCO)ccc(NCCNCCO)c21`, the Ka in [19] came out at 1 ×10⁶ /M.
`Cc1cc2c(NCCNC(=N)N)c3c(c(NCCNC(=N)N)c2o1)C(=O)c1ccccc1C3=O`: in [18], the inhibition result is “Active”.
